# Screening data as filed in PubChem.
# Hits are enriched below; roughly 27% of the tested compounds scored in any of these assays.
# CYP2C9 activ: increases human cytochrome P450 2C9 activity | P11712 | recombinant CYP2C9, luciferin-H conversion, luminescence; hits give high values; factor 1 = untreated enzyme, 0 = blocked | activation factor at 5 µM | hit rate 1.4% among 96,000;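 active = activation factor of 2 or more for CYP2C9 at a 5 µM dose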;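 also: 0 = sulfaphenazole-blocked wells and 1 = vehicle-only wells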
# CYP2C19 act: increases human CYP2C19 enzyme activity. P33261. recombinant CYP2C19, luciferin-H EGE luminescence; hits give high values; 0 = fully inhibited enzyme, 1 = untreated enzyme. activation factor at 5 µM. 96,000 tested, under 10 active. AID 1025;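 active = activation factor of at least 2 at 5 µM in the primary screen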;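 also: 0 = wells with 2.5 mM tranylcypromine and 1 = vehicle-only wells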
# CYP2C9 inh: human CYP2C9 inhibition. P11712. CYP2C9 Supersomes, luciferin-H conversion, luminescence. inhibition, % at 5 µM. hit rate 20% among 96,000;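 active = blocking of liver enzyme CYP2C9 beyond about 50% at 5 µM, limit read from the data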
# Cav32 inh: human Cav3.2 channel inhibition, primary screen; B-score at 10 µM; AID 449739; hit rate 4% among 100,000; O95180; Cav3.2-expressing cells, Fluo-4 calcium fluorescence FDSS; hits give low values;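 active = single-dose well whose peak fluorescence ratio is a statistical outlier from its plate by either plate-standardised score or position-corrected B-score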
# Rev-RRE block: HIV Rev-RRE protein-RNA interaction inhibition. inhibition, % at 8 µM. Rev peptide-RRE RNA binding, FRET. hit rate 0.79% among 97,000;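 active = inhibition above the screen-wide mean plus 3 SD, cut at about 35% in these data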;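 also: 0% = median DMSO wells and 100% = median Neomycin B control wells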
# Target sequence (P05866 whole entry, looked up): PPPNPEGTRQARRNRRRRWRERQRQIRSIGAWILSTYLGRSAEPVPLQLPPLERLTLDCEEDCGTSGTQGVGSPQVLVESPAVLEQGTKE
#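 System: Cy5-labelled duplex RRE RNA binding fluorescein-labelled HIV Rev peptide; Signal: fluorescein-to-Cy5 FRET, 480 nm excitation; Also added: labelled Rev peptide; Compound: one concentration, 8 µM nominal; Buffer or medium: HEPES pH 7.5 salt buffer with EDTA; Read-out: % inhibition of FRET ratio versus controls; Schedule: 5 min preincubation and 15 min binding, 25 °C.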
# CYP2C19 inhib: human CYP2C19 inhibition; P33261; inhibition, % at 5 µM; CYP2C19 Supersomes, luciferin-H EGE luminescence, 30 min; hit rate 21% among 96,000;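 active = CYP2C19 inhibition above a set limit at 5 µM in the primary screen, cut at about 50% in these data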;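 also: plate controls were negative control wells for no effect and 2.5 mM tranylcypromine positive control for full effect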
# * = called active by the depositor; · = no result shown.
SMILES,CYP2C9 activ,CYP2C19 act,CYP2C9 inh,Cav32 inh,Rev-RRE block,CYP2C19 inhib
Cc1nn(CCC#N)c2c1P(=S)(N1CCCC1)OC(c1ccc(F)cc1)=N2 (stereo not drawn),0.7,0.9,30,-3.3,3,14
Cc1ccc2c(c1)CC1(CN2C)C(=O)NC(=O)N(CCC2=CCCCC2)C1=O (stereo not drawn),0.6,0.7,44,0.67,-2,29
Nc1ccc(S(=O)(=O)N2CCCCC2c2cccnc2)cc1 (stereo not drawn),1,0.7,0,0.4,2,31
CC(N=Cc1c(O)[nH]c(=O)[nH]c1=O)c1ccccc1 (stereo not drawn),0.8,0.9,18,-0.00028,3,11
COc1ccc2c(c1OC)C(=O)OC2c1c(O)n(Cc2ccc(F)cc2)c(=O)[nH]c1=O (stereo not drawn),0.7,1,28,2,·,0
O=C(Cc1ccccc1)OC(COCc1ccccc1)CN1CCOCC1 (stereo not drawn),0.6,0.3,44,1,-2,73*
c1ccc(CNCCc2ccc3c(c2)OCO3)nc1,·,·,·,1.5,2,·
CC(=O)C1(c2ccccc2)CCNCC1,0.9,1,5,0.14,5,1
CCOC(=O)C(O)(c1ccc(N(CC)S(=O)(=O)c2ccc(C)cc2)cc1)C(F)(F)F (stereo not drawn),0.3,0.6,69*,-6.2*,12,44
CC1(C)CN=C(NCc2ccccc2Cl)S1,0.9,0.4,9,-0.17,0,65*
CCCC/C(=N\O)c1c[nH]c2ccccc12,0.7,0.3,28,-4.1,0,69*
CC(c1ccccc1)n1cncc1C(=O)O (stereo not drawn),·,·,·,-0.13,12,·
COC(=O)C1=C(c2ccc(S(C)(=O)=O)cc2)C[C@@H]2CC[C@H]1N2C(=O)NCCS(C)=O (stereo partly drawn),·,·,·,0.99,·,·
Cc1ccc(-n2c(O)c(C=NC3CCCC3)c(=O)[nH]c2=O)c(C)c1,0.9,0.1,10,1.7,-2,94*
CC(=O)N1N=C2C3CCN(CC3)C2C1c1ccc(C)cc1 (stereo not drawn),·,·,·,-0.0061,·,·
O=c1cccc2n1CC1CC2CN(Cc2ccc3c(c2)OCO3)C1 (stereo not drawn),0.5,0.4,52*,0.31,10,57*
O=C1NC(=S)N(c2ccc(Cl)cc2)C(=O)/C1=C/N1CCN(C(=O)c2ccco2)CC1,1,1.1,-1,-0.038,41*,-11
COC(=O)C1=C(c2ccc(S(C)(=O)=O)cc2)C[C@@H]2CC[C@H]1N2C(=O)NCc1ccco1,·,·,·,1.2,·,·
COc1ccccc1N1CCN(Cc2c(F)cccc2Cl)CC1,0.3,0,68*,-0.43,0,97*
CC1(C)C2CC=C(CN3CCC(O)CC3)C1C2 (stereo not drawn),0.9,1,13,0.31,-1,3
CCOC(=O)c1c(C)n(Cc2ccco2)c2c1cc(O)c1ccccc12,0.2,1,82*,-0.75,7,-2
O=C(COc1ccc(Cl)cc1Cl)N1CCN(C/C=C/c2ccccc2)CC1,0.4,0.6,56*,-2,6,43
O=C1CC(N2CC=C(c3ccccc3)CC2)C(=O)N1c1ccc(F)cc1 (stereo not drawn),0.4,0.9,62*,-1.1,·,8
Cc1ccc2c(c1)N(CCC(=O)N1CCC3(CC1)OCCO3)C(=O)C(C)O2 (stereo not drawn),1.3,0.1,-30,0.21,-2,89*
C[C@H]1CCC[C@@H](O)CCC/C=C/c2cc(O)cc(O)c2C(=O)O1,0.2,0.1,78*,-0.58,2,89*
CCC(=O)c1c(O)n(C2CCCCCC2)c(=O)[nH]c1=O,0.8,0.8,20,-2.1,8,18
COc1ccc(Cn2c(N)c(C(=O)NCc3ccco3)c3nc4ccccc4nc32)cc1OC,0.2,0.6,79*,·,31,42
COC(=O)C1=C(c2cccc(OC)c2OC)C[C@@H]2CC[C@H]1N2C(=O)NC(C)C,·,·,·,0.0032,·,·
CC(=NCc1cccnc1)c1c(O)n(C2CCCCC2)c(=O)[nH]c1=O,0.5,0,51*,0.72,-1,99*
